Source: PubChem BioAssay (Broad Institute)
Compounds with a hit are over-represented: about 2% of the library has one in this group of screens.
E-selectin induc = E-selectin induction in HUVECs, primary screen, imaging, HUVEC, immunofluorescence imaging, single point; AID 686992, 2013; activation, % at 7.58 µM; normalized: neutral wells 0, TNF-alpha wells 100; actives 0.37% (n = 260,000); P16581;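 active = mean E-selectin-positive cell signal at least 10% of the positive control, reached in at least 60% of replicates, without over 20% cell loss; inconclusive = no rule given, readout overlaps actives, possibly toxicity-flagged; inactive = the rest, including those meeting only one limit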
Target sequence (P16581 whole entry, looked up): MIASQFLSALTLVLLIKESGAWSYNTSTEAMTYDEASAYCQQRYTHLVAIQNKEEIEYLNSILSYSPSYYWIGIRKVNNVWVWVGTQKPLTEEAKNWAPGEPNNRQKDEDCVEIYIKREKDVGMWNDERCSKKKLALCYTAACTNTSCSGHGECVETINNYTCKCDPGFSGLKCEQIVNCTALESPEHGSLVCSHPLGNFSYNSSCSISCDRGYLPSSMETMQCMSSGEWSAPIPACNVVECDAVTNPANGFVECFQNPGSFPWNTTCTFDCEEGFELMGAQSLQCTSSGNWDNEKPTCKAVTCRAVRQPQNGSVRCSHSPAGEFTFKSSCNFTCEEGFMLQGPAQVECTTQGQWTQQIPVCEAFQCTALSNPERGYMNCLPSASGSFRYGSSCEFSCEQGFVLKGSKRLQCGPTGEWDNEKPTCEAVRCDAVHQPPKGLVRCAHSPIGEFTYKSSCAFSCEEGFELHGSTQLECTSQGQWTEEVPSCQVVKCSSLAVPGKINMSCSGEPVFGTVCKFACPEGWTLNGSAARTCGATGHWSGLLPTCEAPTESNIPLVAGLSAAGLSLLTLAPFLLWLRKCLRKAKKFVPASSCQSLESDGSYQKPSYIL
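Assay system: HUVEC, human umbilical vein endothelial cells / Amount: 3,000 HUVEC/well / Controls: TNF-alpha positive control, DMSO neutral control / Compound dosing: single concentration / Medium: EGM-2 over gelatin coat / Evaluation: percent E-selectin-positive cells / Signal: immunofluorescence imaging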
RAD54 branch = inhibitors of human RAD54 branch migration, primary screen, biochemical, fluorescence, single point; DNA repair and recombination protein RAD54-like (Homo sapiens), Q92698; RAD54 Holliday junction branch migration, FAM/BHQ fluorescence; inhibition, % at 10.4 µM; actives 0.14% (n = 360,000);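 active = mean normalized replicate activity at least 40 and at least half of replicates scoring 40 or more; inconclusive = only one of the two criteria met; inactive = mean below 40 and under half of replicates reaching 40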;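 note: 0% = median of neutral control wells and 100% = median of positive control wells; inhibitors cause a drop in the FAM fluorescence signal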
rRNA inh HTS = reduced GFP signal of wild-type E. coli, primary screen, bacterial rRNA inhibitor project, GFP/RFP fluorescence, OD600, single point; E. coli WT GFP vs humanized-ribosome RFP mutants, 24 h; active compounds read low; DMSO median 0, no signal -100; GFP signal change (wild-type ribosome), % (test concentration not listed); actives 1.6% (n = 350,000);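 active = significant combined selectivity score with lowered wild-type GFP, culture density cut under 30%, mutant RFP and density less affected; inactive = any of these conditions unmet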
PglD DTNB = C. jejuni PglD acetyltransferase inhibitors, primary screen, biochemical, DTNB colorimetric, single point; purified PglD enzyme, DTNB colorimetric CoA detection; inhibition, % at 12.5 µM; actives 0.098% (n = 360,000); AID 602405, 2012; in the data active = inhibition above about 16%, passing the limit was not always enough; inconclusive = no clear call, values can overlap the other calls
XiGFP reactiv = activators of inactive X chromosome reactivation, primary screen, imaging, XiGFP fibroblasts, GFP high-content imaging, set 2; XiGFP mouse fibroblasts, % GFP-positive cells imaging, 3 d; cells co-treated with 5-aza-dC sensitizer; scaled so ellipticine positive control = 100%; activation, % at 7.58 µM; actives 0.055% (n = 360,000); AID 743238, 2013;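 active = mean normalized replicate activation at least 10% and every replicate at or above 10%; inconclusive = only one of the two criteria met; inactive = mean below 10% and not all replicates reach 10%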;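 note: 0% = median of on-plate neutral control wells and 100% = ellipticine 6 µM median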
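System: XiGFP fibroblasts, SV40-immortalized. Medium: DMEM plus 5-aza-dC sensitizer. Doses: single point. Timing: 3 d treatment, 15 min room-temperature fixation. Control set: ellipticine 6 µM.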
RAD52 inh = RAD52 DNA annealing inhibitors, primary screen, biochemical, FRET, single point, set 2; actives 0.46% (n = 360,000); DNA repair protein RAD52 homolog (Homo sapiens), P43351; recombinant RAD52 DNA annealing, FRET fluorescence; inhibition, % at 18.7 µM; AID 651710, 2012;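 active = every replicate showing at least 50% inhibition; inconclusive = mean inhibition at least 50% but not in every replicate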
DNA binder FP = DNA-binding compounds via dye displacement, dose response, artefact control for RAD52 inhibitor project, biochemical, fluorescence polarization, cherry-pick. actives 8% (n = 1,000). shares compounds with RAD52 inh. Salmon sperm DNA/acridine orange FP displacement. AC50, µM;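 active = fitted half-maximal concentration for signal loss at or below twice the highest dose tested, in every separate run, actives reach about 64 µM in these data; inconclusive = runs disagree, or flat partial signal loss, or poor fit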
The depositor's hits bear a star.

Results for CO[C@H]1CN(C)C(=O)c2ccc(NS(=O)(=O)c3ccc(Cl)cc3)cc2OC[C@H](C)N(C(=O)NC(C)C)C[C@H]1C ?
E-selectin induc: 0; RAD54 branch: -2; rRNA inh HTS: -2; PglD DTNB: 1; XiGFP reactiv: 0; RAD52 inh: 13

How did Cc1nc2sc(C(c3ccco3)N3CCN(c4ccccc4)CC3)c(O)n2n1 (stereo unspecified) do in these assays?
E-selectin induc: 0; RAD54 branch: -14; rRNA inh HTS: 12; PglD DTNB: -3; XiGFP reactiv: 0; RAD52 inh: -10

How did COc1cccc(/C=C2/Sc3ccc(C(=O)NCCCN4CCCC4)cc3NC2=O)c1 do in these assays?
RAD54 branch: inconclusive; rRNA inh HTS: -15; PglD DTNB: 2; XiGFP reactiv: 0; RAD52 inh: 82*; DNA binder FP: inactive

How did CCCCCc1cc(=O)oc2c(C(CCN(CC)CC)c3ccc(N(C)C)cc3)c(OC)cc(OC)c12 (stereo unspecified) do in these assays?
RAD54 branch: 17; rRNA inh HTS: -48; PglD DTNB: 0; XiGFP reactiv: 0; RAD52 inh: 60*; DNA binder FP: inactive

What do the screens show for `CCOC(=O)c1ccc(NC(=S)NCc2cccnc2)cc1`?
RAD54 branch: 0; rRNA inh HTS: -25; PglD DTNB: -2; XiGFP reactiv: 0; RAD52 inh: 0

How did Cc1cc(C(=O)OC(C)C(=O)NC2CCCCC2C)c2ccccc2n1 (stereo unspecified) do in these assays?
E-selectin induc: 0; RAD54 branch: -4; PglD DTNB: -3; XiGFP reactiv: 0; RAD52 inh: 51*; DNA binder FP: inactive

Results for CCC(=O)Nc1ccc2c(c1)C(=O)N(C)C[C@@H](OC)[C@@H](C)CN(C(=O)c1ccncc1)[C@H](C)CO2 ?
E-selectin induc: 0; RAD54 branch: -12; rRNA inh HTS: 2; PglD DTNB: -2; XiGFP reactiv: 0; RAD52 inh: -9

What do the screens show for `Cc1ccc(S(=O)(=O)N[C@H]2CC[C@@H](CCn3cc(C4(O)CCCC4)nn3)O[C@@H]2CO)cc1`?
E-selectin induc: 0; RAD54 branch: -1; rRNA inh HTS: -4; PglD DTNB: 1; XiGFP reactiv: 0; RAD52 inh: -9

How did O=C(NCCCCCCCN1CCCCCCC1)C(C1CCCCC1)C1CCCCC1 do in these assays?
E-selectin induc: 0; rRNA inh HTS: -62; XiGFP reactiv: 0; RAD52 inh: 82*; DNA binder FP: inactive

What do the screens show for `CC(=O)Nc1ccc(NC(=O)c2ccc(Cl)c(S(=O)(=O)N3CCc4ccccc43)c2)cc1`?
E-selectin induc: 0; RAD54 branch: -11; rRNA inh HTS: -1; PglD DTNB: 5; XiGFP reactiv: 0; RAD52 inh: -3

What do the screens show for `CCOC(=O)c1csc(-c2ccc(OC)c(OC)c2)n1`?
rRNA inh HTS: 0; XiGFP reactiv: 0; RAD52 inh: 7

How did C[C@@H]1CN([C@@H](C)CO)S(=O)(=O)c2ccc(C3=CCCC3)cc2O[C@H]1CN(C)C(=O)c1ccc(F)cc1 do in these assays?
E-selectin induc: 0; RAD54 branch: -2; rRNA inh HTS: 3; PglD DTNB: -2; XiGFP reactiv: 0; RAD52 inh: 9

How did CN(C)CCN(C)Cc1ccccc1Sc1cccc2ccccc12 do in these assays?
RAD54 branch: 12; rRNA inh HTS: -58; PglD DTNB: -5; XiGFP reactiv: 0; RAD52 inh: 52*; DNA binder FP: inactive

What do the screens show for `COc1ccc2sc3cccc(NCCN(C)C)c3c(=O)c2c1`?
E-selectin induc: 0; rRNA inh HTS: -6; XiGFP reactiv: 0; RAD52 inh: 58*; DNA binder FP: 39µM*

How did O=C(c1ccc(-c2cc(O)c3ncccc3c2)cc1)N1CCNCC1 do in these assays?
E-selectin induc: 0; RAD54 branch: 22; rRNA inh HTS: -13; PglD DTNB: 1; XiGFP reactiv: 0; RAD52 inh: 101*; DNA binder FP: inactive

What do the screens show for `COc1ccc(-c2nc(CN3CCCCC3c3nccn3C)c(C)o2)c(C)c1C` (stereo unspecified)?
E-selectin induc: 0; RAD54 branch: -2; rRNA inh HTS: -33*; PglD DTNB: -3; XiGFP reactiv: 0; RAD52 inh: -37

What do the screens show for `CNC12CCc3cc(OC)c(OC)c(c31)-c1cc3c(cc1C2)OCO3` (stereo unspecified)?
rRNA inh HTS: -8; RAD52 inh: 54*; DNA binder FP: inactive

Results for O=C(C1CCOCC1)N1C[C@@H]2N[C@H](C1)C2c1ccc(/C=C/c2ccccc2)cc1 (stereo partly specified) ?
E-selectin induc: 0; rRNA inh HTS: -5; XiGFP reactiv: 0

How did CC(=O)c1sc(N/N=C/c2cccc([N+](=O)[O-])c2)nc1C do in these assays?
E-selectin induc: 0; RAD54 branch: -3; rRNA inh HTS: 8; PglD DTNB: -1; XiGFP reactiv: 0; RAD52 inh: -9

What do the screens show for `CC(=O)N(C)C[C@H]1Oc2cc(C#Cc3ccccn3)ccc2S(=O)(=O)N([C@@H](C)CO)C[C@@H]1C`?
E-selectin induc: 0; RAD54 branch: 6; rRNA inh HTS: 3; PglD DTNB: 1; XiGFP reactiv: 0; RAD52 inh: -28

Results for CCOc1cc(CNCCCN2CCOCC2)cc(Br)c1OCc1ccccc1Cl ?
RAD54 branch: 6; rRNA inh HTS: -52; PglD DTNB: 0; XiGFP reactiv: 0; RAD52 inh: 50*; DNA binder FP: inactive
